Measurements gathered from unrelated publications.
Lines come from different studies, so protocols differ.
Target: Cytochrome P450 1A2 (CYP1A2, Homo sapiens, UniProt P05177)
Effect on: enzyme activity
Action: inhibitor

| SMILES | method | host | medium | time | pH | quantity | value |
| --- | --- | --- | --- | --- | --- | --- | --- |
| COc1ccc2[nH]c([S+]([O-])Cc3ncc(C)c(OC)c3C)nc2c1 (stereo not drawn) | fluorescence | – | – | – | – | IC50 | 112 µM |
| COc1ccc2c(Cc3ccccc3F)c3[n+](cc2c1OC)CCc1cc2c(cc1-3)OCO2 | – | – | – | – | – | IC50 | > 10 µM |
| C#Cc1ccc2cc(-c3ccccc3)c(=O)oc2c1 | – | – | – | 6 min | pH 7.6 | Ki | 2.97 µM |
| Cc1cc2c(F)c(Oc3ncnn4cc(OC[C@@H](C)O)c(C)c34)ccc2[nH]1 | fluorescence | – | – | 15 min | – | IC50 | 44.5 µM |
| COc1ccc2cc3[n+](cc2c1OC)CCc1cc2c(cc1-3)OCO2 | – | – | – | – | – | IC50 | > 10 µM |
| COc1ccn2c(Nc3ccccc3F)c(-c3ccncn3)nc2c1 | – | – | – | – | – | IC50 | 1.8 µM |
| C#Cc1ccc2c(=O)cc(-c3ccccc3)oc2c1 | – | – | – | 6 min | pH 7.6 | Ki | 0.52 µM |
| CCn1c(C(=O)N(C2CC2)C2CC2)cc2c3c(ncn3C)c(Nc3cc(C)n(C)n3)nc21 | – | human | liver microsomes | – | – | Ki | 0.6 µM |
| CC(CN1c2ccccc2Sc2ccccc21)N(C)C (stereo not drawn) | fluorescence | – | – | – | – | IC50 | 1 µM |
| N#Cc1ccnc(Oc2nn([C@H]3C[C@H](F)C3)c3ncnc(N)c23)c1 | – | human | liver microsomes | 10 min | – | IC50 | 20.8 µM |
| C=CC(=O)Nc1cc(Nc2nccc(Nc3cc(Cl)c(F)cc3C(C)(C)O)n2)c(OC)cc1N1CC[C@@H](N(C)C)C1 | – | human | liver microsomes | – | – | IC50 | > 30 µM |
| Nc1nc(N)c2nc(CNc3cccc4ccccc34)cnc2n1 | luciferase | – | – | – | – | IC50 | 72.4 µM |
